“Also recorded” adds a separate entry of the source. Where two headings read alike, the source gives them in different places. Blank lines part the entries; values can stand above or below the molecule they belong to.
Experiments:
[1] = 14C-labeled, 1.1 × 10^6 cells/ml, by 2.5 h; ref Bernhard et al., 2006; cited from earlier work
[2] = Rainbow trout liver S9 substrate depletion assay; assay type: in vitro ADME, rainbow trout (Oncorhynchus mykiss); details: for Depletion / biotransformation in RT-S9 assay (in words): active RT-S9, tested individually, up to 2 h
[3] = Baseline equilibrium BCF predicted from DMLW and phospholipid content; set-up: species or system fish; details: fML of 1%
[4] = human liver microsomes; ref Seguin et al., 2019; cited from earlier work
[5] = ref Chen et al., 2016, cited from earlier work; for CLint,in vivo: RT-S9
[6] = N-demethylation metabolite formation in RT-S9 assay; assay type: in vitro ADME, rainbow trout (Oncorhynchus mykiss); details: for 1° alkylamine product present at last time point as % of removed parent: 120 min; for Time of peak concentration of 2° alkylamine metabolite: 2-h RT-S9 assay
Summary of the method: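 Trout liver S9 (2 mg/ml protein) with 2 mM NADPH, 2 mM UDPGA, 0.1 mM PAPS, 5 mM GSH and alamethicin, pH 7.8, 11 °C; substrate starts at about 1.0 µM. Sampled at 0, 20, 40, 60, 90 and 120 min and quenched in ice-cold acetonitrile. N-demethylated products scanned by LC–MS/MS and quantified against external standards. Metabolite mass divided by parent mass removed at the same time point.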

[7] = RT-S9 substrate depletion assay, cationic surfactants tested as mixtures of six; assay type: in vitro ADME, rainbow trout (Oncorhynchus mykiss); details: for CLint,in vivo lower in mixture than tested individually: Mixture 2; for Clearance rate in mixture compared with single-compound assay (in words): Mixture 1
[8] = Cofactor-limited depletion of T12 in RT-S9 assay; assay type: in vitro ADME, rainbow trout (Oncorhynchus mykiss)
Summary of the method: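 Pooled liver S9 from five trout, 2 mg/ml protein, in 100 mM PPBS pH 7.8 with 10 μg/ml alamethicin, at 11 °C; substrate starts at about 1.0 µM. Duplicate six-sample time series over 60 min, either with no added cofactors, NADPH (2 mM) alone, NADPH plus UDPGA (2 mM), GSH (5 mM) or PAPS (0.1 mM), or all cofactors. Parent and N-demethyl product measured by LC–MS/MS.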

[9] = In vitro half-life with human liver microsomes; assay type: in vitro ADME

SMILES: CCCCCCCCCCCCCCCCN [P16, Hexadecylamine]
- Concentration remaining, % of starting value [1]: 56.0 ± 1.3%
- Depletion / biotransformation in RT-S9 assay (in words) [2]: No significant depletion; also recorded: no detectable biotransformation
- Factor by which BCFbaseline estimate exceeds empirical BCF or BAF [3]: 70

SMILES: CCCCCCCCCCCCCCCC[N+](C)(C)Cc1ccccc1 [BAC16]
- In vitro half-life [4]: 15 min

SMILES: CCCCCCCCCCCC(=O)OCCN [P12‐Ac, 2-aminoethyl laurate]
- Clearance rate relative to alkylamine analog P12 ([2]; RT-S9 assay): 10 times higher

SMILES: CCCCCCCCCCCC[N+](C)(C)C.[Cl-] [Q12]
- Depletion / biotransformation in RT-S9 (in words) [5]: identical result

SMILES: CCCCCCCCCC[N+](C)(C)CCCCCCCCCC [DDAC, didecyldimethylammonium chloride]
- Factor by which BCFbaseline estimate exceeds empirical BCF or BAF [3]: 420

SMILES: CCCCCCCCCCCCNC [S12, N-Methyldodecylamine]
- 1° alkylamine product present at last time point as % of removed parent [6]: 25%
- CLint,in vivo lower in mixture than tested individually [7]: 50%
- CLint,in vivo [5]: 162 ml h^–1 g liver^–1

SMILES: CCCCCCCCCCCCN(C)C [T12, N,N-Dimethyldodecylamine]
- CLint,in vivo ([8]; RT-S9 with only NADPH added): 224 ml h^–1 g liver^–1
- Clearance (in words) ([8]; UDPGA or GSH in combination with NADPH, vs NADPH only): did not result in increased clearance
- Depletion (in words) ([8]; active RT-S9, no added cofactors): no significant depletion
- Depletion / biotransformation in RT-S9 assay (in words) [2]: reduced below the limit of quantitation
- CLint,in vivo [5]: 472 ml h^–1 g liver^–1

SMILES: CCCCCCCCNC [S8]
- Depletion / biotransformation in RT-S9 (in words) [5]: negligible depletion

SMILES: CCCCCCCCCCCCCN(C)C [T13, N,N-Dimethyltridecylamine]
- Clearance rate in mixture compared with single-compound assay (in words) [7]: not significantly different

SMILES: CCCCCCCCCCCCCC[N+](C)(C)C.[Cl-] [Q14, N,N,N-Trimethyltetradecylammonium chloride]
- Depletion / biotransformation in RT-S9 assay (in words) [2]: no significant biotransformation
- Factor by which BCFbaseline estimate exceeds empirical BCF or BAF [3]: 33

SMILES: CCCCCCCCCCNC [S10, N-Methyldecylamine]
- 1° alkylamine product present at last time point as % of removed parent [6]: 10%

SMILES: CCCCCCCCCN [P9, Nonylamine]
- Clearance rate in mixture compared with single-compound assay (in words) [7]: not significantly different

SMILES: CCCCCCCCCN(C)C [T9, N,N-Dimethylnonylamine]
- CLint,in vivo lower in mixture than tested individually [7]: 43%
- Depletion / biotransformation in RT-S9 assay (in words) [2]: reduced below the limit of quantitation

SMILES: CCCCCCCCCC[N+](C)(C)Cc1ccccc1.[Cl-] [BAC10]
- In vitro half-life [4]: 1 min

SMILES: CCCCCCCC[N+](C)(C)C.[Cl-] [Q8]
- Depletion / biotransformation in RT-S9 (in words) [5]: identical result

SMILES: CCCCCCCCCCCCCCCCNC [S16, N-Methylhexadecylamine]
- 1° alkylamine product present at last time point as % of removed parent [6]: 55%
- CLint,in vivo lower in mixture than tested individually [7]: 70%
- Factor by which BCFbaseline estimate exceeds empirical BCF or BAF [3]: 49

SMILES: CCCCCCCCCCCCCN [P13, Tridecylamine]
- Factor by which BCFbaseline estimate exceeds empirical BCF or BAF [3]: 10
- Predicted BCFbaseline [3]: 14,000 L kg^–1

SMILES: CCCCCCCCCC[N+](C)(C)C.[Br-] [Q10, N,N,N-Trimethyldecylammonium bromide]
- Depletion / biotransformation in RT-S9 assay (in words) [2]: no significant biotransformation

SMILES: CCCCCCCCCCCCN [P12, Dodecylamine]
- Depletion / biotransformation in RT-S9 assay (in words) [2]: No significant depletion
- CLint,in vivo [5]: 37 ml h^–1 g liver^–1

SMILES: CCCCCCCCN(C)C [T8, N,N-Dimethyloctylamine]
- CLint,in vivo [5]: 184 ml h^–1 g liver^–1

SMILES: CCCCCCCCCCCCCCN [P14, Tetradecylamine]
- Depletion / biotransformation in RT-S9 assay (in words) [2]: No significant depletion

SMILES: CCCCCCCCCCCCCCCC[N+](C)(C)C.[Cl-] [Q16, N,N,N-Trimethylhexadecylammonium chloride]
- Depletion / biotransformation in RT-S9 assay (in words) [2]: no significant biotransformation

SMILES: CCCCCCCCN [P8]
- Depletion / biotransformation in RT-S9 (in words) [5]: no significant depletion

Continued, in another order:

- Factor by which BCFbaseline estimate exceeds empirical BCF or BAF [3]: 128
SMILES: CCCCCCCCCCCCCCCCCCN(C)C [T18, N,N‐dimethyloctadecylamine]

- Depletion / biotransformation in RT-S9 assay (in words) [2]: No significant depletion
SMILES: CCCCCCCCCCCCCC[N+](C)(C)Cc1ccccc1.[Cl-] [BAC14, Benzyldimethyltetradecylammonium chloride]

- Time of peak concentration of 2° alkylamine metabolite [6]: 120 min
- Factor by which BCFbaseline estimate exceeds empirical BCF or BAF [3]: 42
SMILES: CCCCCCCCCCCCCCCCN(C)C [T16, N,N-Dimethylhexadecylamine]

- Time of peak concentration of 2° alkylamine metabolite [6]: 20 min
- Clearance rate in mixture compared with single-compound assay (in words) [7]: not significantly different
- Depletion / biotransformation in RT-S9 assay (in words) [2]: reduced below the limit of quantitation
SMILES: CCCCCCCCCCN(C)C [T10, N,N-Dimethyldecylamine]

- CLint,in vitro ([2]; RT-S9, present study, tested individually): 0.14 ml h^–1 mg protein^–1
- Depletion / biotransformation in RT-S9 assay (in words) [2]: significant depletion
- HLM CLint,in vitro faster than RT-S9 CLint,in vitro ([9]; HLM vs present study RT-S9): approximately 100 times
- CLint,in vitro corresponding to HLM half-life ([9]; from half-life of ref Seguin et al., 2019): 13.86 ml h^–1 mg protein^–1
SMILES: CCCCCCCCCCCC[N+](C)(C)Cc1ccccc1 [BAC12, Benzyldimethyldodecylammonium chloride]
- In vitro half-life [4]: 3 min

- Factor by which BCFbaseline estimate exceeds empirical BCF or BAF [3]: 3.1
SMILES: CCCCCCCCCCCCCCN(C)C [T14, N,N-Dimethyltetradecylamine]

— PMC9187044 (Environmental Toxicology and Chemistry, 2021)
